Screens as filed in PubChem.
DENV2 CPE rescue: inhibitors of DENV2 cytopathic effect, primary screen, cell-based, plate reader, single concentration; DENV2-infected cells, cytopathic effect rescue; actives 1.7% (n = 350,000); CPE inhibition, % at 9.99 µM; in the data active = CPE inhibition above about 20%, passing the limit was not always enough; inconclusive = no clear call, values can overlap the other calls; tested in BHK-21 cells
E-sel inducer: E-selectin induction in HUVECs, primary screen, imaging, HUVEC, immunofluorescence imaging, single point; P16581; normalized: neutral wells 0, TNF-alpha wells 100; activation, % at 7.58 µM; AID 686992, 2013; actives 0.37% (n = 260,000);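 active = mean E-selectin-positive cell signal at least 10% of the positive control, reached in at least 60% of replicates, without over 20% cell loss; inconclusive = no rule given, readout overlaps actives, possibly toxicity-flagged; inactive = the rest, including those meeting only one limit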
Target sequence (P16581 whole entry, looked up): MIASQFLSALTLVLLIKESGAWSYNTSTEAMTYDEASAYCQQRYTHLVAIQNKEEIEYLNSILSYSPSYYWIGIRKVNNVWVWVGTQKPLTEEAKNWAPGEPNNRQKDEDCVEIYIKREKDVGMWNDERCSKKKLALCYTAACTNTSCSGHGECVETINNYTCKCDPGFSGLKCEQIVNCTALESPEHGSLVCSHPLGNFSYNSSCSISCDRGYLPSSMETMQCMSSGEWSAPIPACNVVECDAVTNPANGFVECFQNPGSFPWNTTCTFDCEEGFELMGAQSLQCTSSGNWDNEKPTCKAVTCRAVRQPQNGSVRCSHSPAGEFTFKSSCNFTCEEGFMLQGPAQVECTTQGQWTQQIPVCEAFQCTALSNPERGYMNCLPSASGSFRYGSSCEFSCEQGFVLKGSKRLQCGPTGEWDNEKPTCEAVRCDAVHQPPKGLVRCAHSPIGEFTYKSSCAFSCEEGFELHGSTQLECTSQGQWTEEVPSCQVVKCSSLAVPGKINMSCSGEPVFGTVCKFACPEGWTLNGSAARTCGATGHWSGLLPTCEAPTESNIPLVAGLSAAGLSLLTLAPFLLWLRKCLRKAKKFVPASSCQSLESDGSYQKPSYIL
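Assay system: HUVEC, human umbilical vein endothelial cells / Amount: 3,000 HUVEC/well / Controls: TNF-alpha positive control, DMSO neutral control / Compound dosing: single concentration / Medium: EGM-2 over gelatin coat / Evaluation: percent E-selectin-positive cells / Signal: immunofluorescence imaging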
SIRT5 inh: SIRT5 desuccinylase inhibitors, primary screen, biochemical, fluorescence imaging, single point, set 5 | NAD-dependent protein deacylase sirtuin-5, mitochondrial (Homo sapiens), Q9NXA8 | Purified SirT5, succinyl-peptide AMC, trypsin-coupled fluorescence | inhibition, % at 15 µM | actives 1.1% (n = 330,000) | AID 652115, 2013; in the data active = inhibition above about 15%; inconclusive = no clear call, values can overlap the other calls
Large screens that a line does not name were inactive; ! = a repeat was not active. Shown are actives, neighbours in structure and some others; about 2.9% of the full set was active somewhere.

CCC(Sc1nc(N)cc(=O)[nH]1)C(=O)Nc1cc(C)on1 (stereo not drawn)	none (no result: E-sel inducer)
CCCC#Cc1ccc2c(c1)O[C@H](CN(C)Cc1ccccc1)[C@@H](C)CN([C@@H](C)CO)S2(=O)=O	none (no result: DENV2 CPE rescue, SIRT5 inh)
COc1ccc(-c2ccc([C@@H]3[C@@H](C#N)N(C(=O)NC(C)C)[C@H]3CO)cc2)cc1	none
Fc1ccc(CNC2CCN(Cc3ccccc3)CC2)cc1	DENV2 CPE rescue 35, SIRT5 inh 21 (no result: E-sel inducer)
C[C@H](CO)N1C[C@H](C)[C@@H](CN(C)S(=O)(=O)c2cccs2)Oc2ccc(NC(=O)c3ccncc3)cc2CC1=O	none (no result: E-sel inducer)
COC(=O)[C@@]1(Cc2ccccc2)N=C(c2ccc(OCCCO)cc2)O[C@H]1c1ccccc1CN=[N+]=[N-]	SIRT5 inh 20 (no result: E-sel inducer)
C/C(=N\Nc1ccc(C(=O)O)cc1)c1ccc2c(c1)Nc1ccccc1S2	SIRT5 inh 24.1 (no result: E-sel inducer)
O=C(C1CCN(C2CCN(C/C(Cl)=C/c3ccccc3)CC2)CC1)N1CCOCC1	none (no result: E-sel inducer)
Cc1ccccc1S(=O)(=O)N(C)C[C@H]1OCc2ccccc2-c2c(n(C)c3ccccc23)C(=O)N([C@@H](C)CO)C[C@@H]1C	SIRT5 inh 22
C[C@@H]1CN([C@H](C)CO)C(=O)c2cccc(NC(=O)Nc3ccc(C(F)(F)F)cc3)c2O[C@@H]1CN(C)C(=O)Nc1ccc(C(F)(F)F)cc1	DENV2 CPE rescue 50
Cc1ccc(NC(=O)CN2CCC(NC(=O)c3cccc(F)c3)CC2)cc1C	DENV2 CPE rescue 34 (no result: E-sel inducer)
O=[N+]([O-])c1cc(F)c(N2CCOCC2)cc1N1CCCCC1	none (no result: E-sel inducer)
O=C(NC1CCCC1)N1CCCCN2[C@H](CO)[C@H](c3ccc(/C=C/c4ccccc4)cc3)[C@H]2C1	none
CC(=O)N1CCN(c2ccc(NC(=O)c3ccc(Cl)c(Cl)c3)cc2)CC1	none
N#Cc1ccc(-c2ccc([C@H]3[C@H](CO)N4CCCCN(C(=O)Nc5ccc(F)cc5)C[C@@H]34)cc2)cc1	DENV2 CPE rescue 48.7
CCOc1ccc(CCNC(=O)COc2cc(=O)n(C)c3ccccc23)cc1OCC	none
NS(=O)(=O)c1ccc(N/N=C/c2ccc(O)cc2O)c([N+](=O)[O-])c1	none
COc1ccc(S(=O)(=O)Nc2ccc3c(c2)C(=O)N([C@@H](C)CO)C[C@@H](C)[C@H](CN(C)Cc2ccncc2)OCCCC[C@H](C)O3)cc1	SIRT5 inh 17.1
Cc1ccc(S(=O)(=O)N(C)C[C@@H]2Oc3ccc(NC(=O)Cc4cn(C)c5ccccc45)cc3CC(=O)N([C@@H](C)CO)C[C@@H]2C)cc1	none
COc1ccccc1NC(=O)N1C[C@@H]2[C@H](c3ccccc31)[C@@H](CO)N2C(C)=O	DENV2 CPE rescue 43.9
CC(C)C#Cc1ccc2c(c1)O[C@H](CN(C)Cc1ccccc1)[C@@H](C)CN([C@@H](C)CO)S2(=O)=O	none
CS(=O)(=O)c1ccc(Cl)c(NC(=O)CCN2C(=O)C3CC=CCC3C2=O)c1 (stereo not drawn)	none
N#C[C@@H]1[C@@H](c2ccccc2C2=CCCC2)[C@H](CO)N1C(=O)Cc1ccncc1	DENV2 CPE rescue 29
CC(C)NC(=O)N(C)C[C@@H]1OCCCC[C@@H](C)Oc2ccc(NC(=O)Nc3ccc(F)cc3)cc2C(=O)N([C@H](C)CO)C[C@@H]1C	DENV2 CPE rescue 47.5!
Cc1ccc(S(=O)(=O)N[C@@H](CO)C(=O)N[C@@H](Cc2ccc(O)cc2)C(=O)O)cc1	SIRT5 inh 21
COCC(=O)N1CCCCN2[C@H](CO)[C@H](c3ccc(C#Cc4ccccc4)cc3)[C@@H]2C1	none
COc1cccc(NC(=O)CN(c2ccc(C)cc2)S(=O)(=O)c2c(C)nn(C)c2C)c1	none (no result: DENV2 CPE rescue, E-sel inducer)
O=C(O)/C=C/C(=O)Nc1ccc(Cc2ccc(NC(=O)/C=C/C(=O)O)cc2)cc1	SIRT5 inh 21.8
Cc1ccccc1-c1cc(C(=O)O)nn1CC1CC(c2cccc([N+](=O)[O-])c2)=NO1 (stereo not drawn)	DENV2 CPE rescue 126 (no result: SIRT5 inh)
Cc1ccc(Cc2c(-c3cccc(Br)c3)nc3c(Cl)cc(C(F)(F)F)cn23)cc1	SIRT5 inh 25.0
O=C(NCC[C@@H]1CC[C@@H](NS(=O)(=O)c2cccc(F)c2)[C@@H](CO)O1)Nc1cc(F)ccc1F	DENV2 CPE rescue 24
COc1ccc(NC(=O)Nc2ccc3c(c2)C(=O)N([C@H](C)CO)C[C@H](C)[C@H](CN(C)Cc2ccc(C(F)(F)F)cc2)O3)cc1	none
CN(Cc1cccc(F)c1)C(=O)CN1C(=O)NC2(CCc3ccccc32)C1=O (stereo not drawn)	none
CC(C)CC1C(=O)N(Cc2cn(Cc3ccco3)nn2)CCS(=O)(=O)N1Cc1ccc(-c2cccc(CO)c2)cc1 (stereo not drawn)	none
CC(C)NC(=O)Nc1ccc2c(c1)C(=O)N([C@@H](C)CO)C[C@@H](C)[C@@H](CN(C)C(=O)NC(C)C)OCCCC[C@@H](C)O2	none (no result: E-sel inducer)
COc1ccc(-c2nc(C#N)c(N3CCN(c4ccccc4)CC3)o2)cc1	none
COc1ccc(C2CCCN2C(=S)Nc2ccc(C)c(C)c2)cc1OC (stereo not drawn)	none
COc1ccc2oc(C(=O)OCC(=O)N3CC(C)CC(C)C3)c(C)c2c1 (stereo not drawn)	none
CC(C)(C)OC(=O)n1cc(CCO)c2ccccc21	none (no result: E-sel inducer, SIRT5 inh)
COc1ccc(Br)c(C(=O)N2CCN(S(=O)(=O)c3cccs3)CC2)c1	none
NS(=O)(=O)c1ccc(CCNc2nc(CN3CCCCC3)nc3sc4c(c23)CCC4)cc1	none (no result: E-sel inducer)
C[C@H](CO)N1C[C@H](C)[C@H](CN(C)C(=O)C2CCC2)Oc2ncc(C#CC(C)(C)O)cc2C1=O	none
Cc1c(CCOC(=O)c2ccc([N+](=O)[O-])cc2)sc[n+]1CC(=O)c1ccccc1	none (no result: E-sel inducer)
Cc1cc(=O)nc2c3ccccc3n(CC(=O)NCCCN3CCCCC3C)n12 (stereo not drawn)	none (no result: E-sel inducer)
O=c1cc(O)c2ccc(O)cc2o1	none (no result: E-sel inducer)
COC(=O)[C@]1(Cc2ccccc2)N[C@H](CN(C)S(=O)(=O)c2ccc(C)cc2)[C@@H]2C(=O)N(Cc3ccccc3)C(=O)[C@@H]21	DENV2 CPE rescue 24 (no result: E-sel inducer)
Cc1ccc(-n2c(-c3ccc(Cl)cc3Cl)n[nH]c2=S)cc1	none (no result: E-sel inducer)
COc1ccc(S(=O)(=O)N(C)C[C@@H]2Oc3c(NC(=O)Nc4ccc(C(F)(F)F)cc4)cccc3C(=O)N([C@@H](C)CO)C[C@H]2C)cc1	none (no result: E-sel inducer)
CC(=O)Cn1ncc(N2CCCCC2)c(Cl)c1=O	none (no result: E-sel inducer)
N#C/C(=C/c1cccnc1)c1ccccc1	none (no result: E-sel inducer)
O=S(=O)(c1ccc2ccccc2c1)N1CCN(C2Cc3ccccc3C2)CC1	none
Cc1ccc(S(=O)(=O)N(C)C[C@H]2OCc3ccccc3-c3c(n(C)c4ccccc34)C(=O)N([C@H](C)CO)C[C@@H]2C)cc1	none
C[C@@H]1CN([C@@H](C)CO)C(=O)c2cccc(NS(=O)(=O)c3cccs3)c2O[C@H]1CN(C)Cc1ccc(C(F)(F)F)cc1	none
COC(=O)C[C@@H]1CC[C@@H]2[C@H](COc3ccc(NC(=O)c4cc(F)cc(F)c4)cc3C(=O)N2C)O1	none (no result: SIRT5 inh)
Cc1ccc(C)c(NC(=O)c2cc(S(=O)(=O)N3CCCCC3)ccc2N2CCOCC2)c1	none (no result: E-sel inducer)
CN1CSC2=C(C#N)C(c3cccc(OCc4ccccc4)c3)CC(=O)N2C1 (stereo not drawn)	none
C=CCNC(=S)NC(=O)c1oc2ccccc2c1C	E-sel inducer 48.8
COc1ccc(/C=C/C(=O)c2ccccc2)cc1COc1ccc(F)cc1	none (no result: E-sel inducer)
C[C@@H]1CN([C@H](C)CO)C(=O)c2cc(NC(=O)C3CCCCC3)ccc2O[C@@H](C)CCCCO[C@H]1CN(C)S(=O)(=O)c1cccs1	none
